Experimental data from ChEMBL document CHEMBL5260844, “Optimization of PDE3A Modulators for SLFN12-Dependent Cancer Cell Killing” (ACS Med Chem Lett, 2019).
Activity calls are given as the source filed them. The rule behind the calls is not given here.

Experiments:
[1] = test system: A549; experiment: Cytotoxicity against human A549 cells assessed as cell growth inhibition upto 10 uM measured after 3 days by […] reagent based assay; conditions: time 72.0 hrs
[2] = test system: HeLa; experiment: Cytotoxicity against human HeLa cells assessed as cell growth inhibition measured after 48 hrs by […] reagent based assay; type: functional
[3] = test system: HCT-116; experiment: Cytotoxicity against human HCT-116 cells assessed as cell growth inhibition upto 10 uM measured after 48 hrs by […] reagent based assay; type: functional
How it was run: (§1)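 Counterscreen viability assay in HCT116 colorectal cancer cells and IMR90 normal lung fibroblasts, run alongside DNMDP-sensitive lines.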

[4] = test system: IMR-90; experiment: Cytotoxicity against human IMR-90 cells assessed as cell growth inhibition upto 10 uM measured after 48 hrs by […] reagent based assay; type: functional
How it was run: as §1

[5] = Microsomal stability in human liver microsomes assessed as parent compound remaining measured after 1 hr in presence of NADPH by UHPLC-MS analysis; type: ADME, Microsome; conditions: read-out: Stability
How it was run: (§2)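 Test compound incubated with human or mouse liver microsomes. Percent remaining at 1 h reported as the average of three values.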

[6] = Plasma protein binding in mouse incubated for 5 hrs by UPLC-MS method; type: ADME, cell-free; conditions: read-out: PPB (converted)
How it was run: (§3)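 Plasma protein binding, human and mouse, reported as % bound, average of three values.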

[7] = target: cGMP-inhibited 3',5'-cyclic phosphodiesterase 3A (Homo sapiens, UniProt Q14432); experiment: Inhibition of human N-terminal His-GST-tagged recombinant PDE3A (669-end residues) using fluorescent labelled cAMP as substrate
[8] = test system: SK-MEL3; experiment: Cytotoxicity against human SK-MEL3 cells assessed as cell growth inhibition upto 10 uM measured after 48 hrs by […] reagent based assay; type: functional; conditions: SK-MEL3, 48 h
[9] = Selectivity ratio, ratio of IC50 for human PDE3A to EC50 for cytotoxicity against human HeLa cells
[10] = target: cGMP-inhibited 3',5'-cyclic phosphodiesterase 3B (Homo sapiens, UniProt Q13370); experiment: Inhibition of human recombinant PDE3B
[11] = Stability in mouse plasma assessed as parent compound remaining after 5 hrs; type: ADME, cell-free; conditions: read-out: Stability
How it was run: (§4)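 Human or mouse plasma incubation. Percent parent remaining at 5 h, average of three values.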

[12] = Plasma protein binding in human incubated for 5 hrs by UPLC-MS method; type: ADME, cell-free; conditions: read-out: PPB (converted)
How it was run: as §3

[13] = Stability in human plasma assessed as parent compound remaining after 5 hrs; type: ADME, cell-free; conditions: read-out: Stability
How it was run: as §4

[14] = Selectivity ratio, ratio of IC50 for human PDE3B to EC50 for cytotoxicity against human HeLa cells
[15] = Microsomal stability in mouse liver microsomes assessed as parent compound remaining at 1 uM measured after 1 hr in presence of NADPH by UHPLC-MS analysis; type: ADME, Microsome; conditions: read-out: Stability
How it was run: as §2

Sequence of cGMP-inhibited 3',5'-cyclic phosphodiesterase 3A (Q14432 whole entry): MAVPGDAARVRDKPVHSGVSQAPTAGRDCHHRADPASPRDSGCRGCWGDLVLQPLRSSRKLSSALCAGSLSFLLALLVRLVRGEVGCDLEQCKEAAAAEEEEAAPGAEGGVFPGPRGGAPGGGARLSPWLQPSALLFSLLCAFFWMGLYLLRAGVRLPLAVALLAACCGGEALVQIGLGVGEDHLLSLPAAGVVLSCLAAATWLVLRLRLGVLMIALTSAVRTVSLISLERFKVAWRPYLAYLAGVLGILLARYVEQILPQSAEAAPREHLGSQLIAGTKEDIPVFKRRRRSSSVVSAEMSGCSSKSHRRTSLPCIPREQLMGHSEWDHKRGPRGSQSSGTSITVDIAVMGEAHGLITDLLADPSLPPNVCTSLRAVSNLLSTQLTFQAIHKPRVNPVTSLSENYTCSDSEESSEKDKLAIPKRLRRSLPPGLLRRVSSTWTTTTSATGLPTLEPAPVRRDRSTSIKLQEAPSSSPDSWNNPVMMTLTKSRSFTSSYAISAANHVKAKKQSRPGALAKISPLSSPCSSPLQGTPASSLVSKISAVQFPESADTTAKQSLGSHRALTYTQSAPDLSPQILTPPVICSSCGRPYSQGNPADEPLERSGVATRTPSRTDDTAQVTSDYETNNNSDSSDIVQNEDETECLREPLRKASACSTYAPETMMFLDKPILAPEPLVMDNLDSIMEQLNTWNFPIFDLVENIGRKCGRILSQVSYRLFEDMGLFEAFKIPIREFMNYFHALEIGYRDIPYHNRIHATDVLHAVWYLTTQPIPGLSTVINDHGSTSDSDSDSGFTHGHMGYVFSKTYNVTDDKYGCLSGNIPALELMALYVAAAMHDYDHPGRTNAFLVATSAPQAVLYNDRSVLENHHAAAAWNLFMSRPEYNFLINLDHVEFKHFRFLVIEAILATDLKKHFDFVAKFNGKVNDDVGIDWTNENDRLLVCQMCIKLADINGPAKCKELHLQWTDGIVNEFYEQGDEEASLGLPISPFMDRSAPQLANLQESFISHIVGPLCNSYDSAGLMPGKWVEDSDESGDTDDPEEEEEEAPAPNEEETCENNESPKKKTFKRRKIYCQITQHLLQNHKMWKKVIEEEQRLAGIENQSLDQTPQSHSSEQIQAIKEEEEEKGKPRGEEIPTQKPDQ
Sequence of cGMP-inhibited 3',5'-cyclic phosphodiesterase 3B (Q13370 whole entry): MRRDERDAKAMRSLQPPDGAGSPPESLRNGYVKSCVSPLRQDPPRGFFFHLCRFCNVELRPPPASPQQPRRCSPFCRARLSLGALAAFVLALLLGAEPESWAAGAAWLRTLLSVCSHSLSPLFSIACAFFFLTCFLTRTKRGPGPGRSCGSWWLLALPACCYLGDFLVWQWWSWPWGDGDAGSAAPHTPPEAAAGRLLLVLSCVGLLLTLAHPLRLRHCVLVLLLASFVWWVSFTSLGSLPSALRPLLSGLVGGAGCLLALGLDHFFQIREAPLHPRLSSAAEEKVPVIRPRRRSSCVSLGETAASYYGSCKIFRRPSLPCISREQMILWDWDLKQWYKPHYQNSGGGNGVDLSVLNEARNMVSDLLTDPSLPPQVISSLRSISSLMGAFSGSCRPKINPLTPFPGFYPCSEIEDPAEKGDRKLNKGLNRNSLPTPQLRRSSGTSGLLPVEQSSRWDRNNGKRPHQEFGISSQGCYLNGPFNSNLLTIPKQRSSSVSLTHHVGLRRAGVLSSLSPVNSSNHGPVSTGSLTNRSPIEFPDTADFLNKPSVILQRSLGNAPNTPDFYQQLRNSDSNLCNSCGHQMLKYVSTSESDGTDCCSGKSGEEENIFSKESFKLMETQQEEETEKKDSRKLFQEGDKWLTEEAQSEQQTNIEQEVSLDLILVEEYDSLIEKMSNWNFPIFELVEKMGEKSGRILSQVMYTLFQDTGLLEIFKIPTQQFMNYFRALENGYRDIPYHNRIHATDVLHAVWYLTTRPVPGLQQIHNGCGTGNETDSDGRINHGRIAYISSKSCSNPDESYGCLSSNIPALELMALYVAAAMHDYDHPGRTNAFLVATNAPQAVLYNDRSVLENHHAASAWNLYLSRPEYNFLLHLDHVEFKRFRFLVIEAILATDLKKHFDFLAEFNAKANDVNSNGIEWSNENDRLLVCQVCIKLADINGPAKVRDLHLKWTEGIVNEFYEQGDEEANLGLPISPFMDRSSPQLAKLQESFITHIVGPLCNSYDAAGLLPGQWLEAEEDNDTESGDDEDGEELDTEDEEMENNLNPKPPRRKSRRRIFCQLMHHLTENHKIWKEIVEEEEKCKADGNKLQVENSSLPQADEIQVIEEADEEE

Row | SMILES | Activity [1] | EC50 [2] [µM] | other results
1 | CC1(C)C(=O)NN=C1c1ccc(Cl)cc1 | inactive | > 1 | –
2 | C[C@H]1CC(=O)NN=C1c1ccc(N2CCOCC2)c(F)c1 | inactive | > 1 | Activity [3]: inactive; Activity [4]: inactive
3 | CC1CC(=O)NN=C1c1ccc(N2CCOCC2)cc1 (racemic) | inactive | 0.036 | remaining at 1 h [5]: 94%; Activity [3]: inactive; fraction unbound at 5 h [6]: 0.58; IC50 [7]: 0.12 µM; Activity [4]: inactive; EC50 [8]: 0.011 µM; Ratio IC50/EC50 [9]: 2.4; IC50 [10]: 0.26 µM; remaining at 5 h [11]: 105%; fraction unbound at 5 h [12]: 0.53; remaining at 5 h [13]: 87%; Ratio IC50/EC50 [14]: 2.4; remaining at 1 h, 1 µM [15]: 99%
4 | CCN(CC)c1ccc(C2=NNC(=O)CC2C)cc1 (racemic) | inactive | 0.0088 | remaining at 1 h [5]: 89%; fraction unbound at 5 h [6]: 0.1; remaining at 5 h [11]: 96%; fraction unbound at 5 h [12]: 0.1; remaining at 5 h [13]: 104%; remaining at 1 h, 1 µM [15]: 26%
5 | C[C@@H]1CC(=O)NN=C1c1ccc(F)c(F)c1 | inactive | 0.022 | Activity [3]: inactive; Activity [4]: inactive
6 | CCNc1ccc(C2=NNC(=O)C[C@H]2C)cc1[N+](=O)[O-] | inactive | 0.0011 | –
7 | CCN(CC)c1ccc(C2=NNC(=O)C[C@H]2C)cc1[N+](=O)[O-] | inactive | 0.0038 | –
8 | Cc1nc2cc(C3=NNC(=O)C[C@H]3C)ccc2[nH]1 | inactive | > 1 | –
9 | CCCc1ccc(C2=NNC(=O)C[C@H]2C)cc1 | inactive | 0.016 | –
10 | CC(=O)Nc1ccc(C2=NNC(=O)C[C@H]2C)cc1[N+](=O)[O-] | inactive | 0.0049 | Activity [3]: inactive; Activity [4]: inactive; EC50 [8]: 0.0042 µM
11 | C/C=C/c1ccc(C2=NNC(=O)C[C@H]2C)cc1 | inactive | 0.0088 | –
12 | C[C@@H]1CC(=O)NN=C1c1ccc(C2CCCCC2)cc1 | inactive | 0.0077 | Activity [3]: inactive; Activity [4]: inactive
13 | CCN1N=C(c2ccc(N(CC)CC)c([N+](=O)[O-])c2)C(C)CC1=O (racemic) | inactive | > 1 | Activity [3]: inactive; Activity [4]: inactive
14 | CCNc1ccc(C2=NNC(=O)C[C@H]2C)cc1 | inactive | 0.071 | –
15 | CC(=O)Nc1ccc(C2=NNC(=O)C[C@H]2C)cc1C(C)=O | inactive | 0.13 | –
16 | C[C@H]1CC(=O)NN=C1c1ccc(F)c(F)c1 | inactive | > 1 | –
17 | CCN(CC)c1ccc(C2=NNC(=O)C[C@H]2C)cc1 | inactive | 0.0033 | –
18 | CC1CC(=O)NN=C1c1ccc(F)c(F)c1 (racemic) | inactive | 0.064 | remaining at 1 h [5]: 108%; fraction unbound at 5 h [6]: 0.48; remaining at 5 h [11]: 96%; fraction unbound at 5 h [12]: 0.44; remaining at 5 h [13]: 93%; remaining at 1 h, 1 µM [15]: 82%
19 | CC(=O)Nc1ccc(C2=NNC(=O)C[C@H]2C)cc1N | inactive | > 1 | –
20 | C[C@@H]1CC(=O)NN=C1c1ccc(-c2cncnc2)cc1 | inactive | 0.013 | remaining at 1 h [5]: 83%; Activity [3]: inactive; fraction unbound at 5 h [6]: 0.46; Activity [4]: inactive; remaining at 5 h [11]: 108%; fraction unbound at 5 h [12]: 0.44; remaining at 5 h [13]: 104%; remaining at 1 h, 1 µM [15]: 105%

Row | SMILES | Activity [1] | EC50 [2] [µM] | other results
21 | C[C@@H]1CC(=O)NN=C1c1ccc(Cl)c(Cl)c1 | inactive | 0.0045 | IC50 [7]: 0.008 µM; EC50 [8]: 0.0056 µM; Ratio IC50/EC50 [9]: 2.4; IC50 [10]: 0.014 µM; Ratio IC50/EC50 [14]: 2.4
22 | CC(=O)Nc1ccc(C2=NNC(=O)C[C@H]2C)cc1 | inactive | > 1 | IC50 [7]: 0.024 µM; IC50 [10]: 0.016 µM
23 | CC1CC(=O)NN=C1c1ccc(N2CCOCC2)c(F)c1 (racemic) | inactive | 0.0028 | remaining at 1 h [5]: 109%; fraction unbound at 5 h [6]: 0.45; remaining at 5 h [11]: 101%; fraction unbound at 5 h [12]: 0.43; remaining at 5 h [13]: 80%; remaining at 1 h, 1 µM [15]: 102%
24 | CCN(CC)c1ccc(C2=NNC(=O)C2(C)C)cc1 | inactive | > 1 | –
25 | C[C@@H]1CC(=O)NN=C1c1ccc(Cl)cc1 | inactive | 0.033 | remaining at 1 h [5]: 81%; Activity [3]: inactive; fraction unbound at 5 h [6]: 0.19; Activity [4]: inactive; EC50 [8]: 0.029 µM; remaining at 5 h [11]: 86%; fraction unbound at 5 h [12]: 0.13; remaining at 5 h [13]: 93%; remaining at 1 h, 1 µM [15]: 92%
26 | C[C@@H]1CC(=O)NN=C1c1ccc(I)cc1 | inactive | 0.0071 | –
27 | C[C@@H]1CC(=O)NN=C1c1ccc(N2CCOCC2)cc1 | inactive | 0.013 | –
28 | C[C@@H]1CC(=O)NN=C1c1ccc(F)cc1 | inactive | 0.41 | –
29 | C[C@@H]1CC(=O)NN=C1c1ccc(N)cc1 | inactive | > 1 | –
30 | C[C@@H]1CC(=O)NN=C1c1ccc(C2=CCCCC2)cc1 | inactive | 0.0022 | –
31 | CC(=O)Nc1ccc(C2=NNC(=O)C[C@H]2C)cc1Br | inactive | 0.021 | –
32 | CC1(C)C(=O)NN=C1c1ccc(N)cc1 | inactive | > 1 | –
33 | CCN(CC)c1ccc(C2=NNC(=O)CC2C)cc1N (stereo unspecified) | inactive | 0.24 | –
34 | C#Cc1cc(C2=NNC(=O)C[C@H]2C)ccc1NC(C)=O | inactive | 0.065 | –
35 | C[C@@H]1CC(=O)NN=C1c1ccc(-n2cnnc2)cc1 | inactive | > 1 | –
36 | CC(=O)Nc1ccc(C2=NNC(=O)C[C@H]2C)cc1Cl | inactive | 0.024 | IC50 [7]: 0.008 µM; EC50 [8]: 0.031 µM; Ratio IC50/EC50 [9]: 0.38; IC50 [10]: 0.01 µM; Ratio IC50/EC50 [14]: 0.38
37 | CC1(C)C(=O)NN=C1c1ccc(N2CCOCC2)cc1 | inactive | > 1 | –
38 | CCN(CC)c1ccc(C2=NNC(=O)CC2C)cc1NC(C)=O (stereo unspecified) | inactive | > 1 | –
39 | C[C@@H]1CC(=O)NN=C1c1ccc(N2CCN(C)CC2)cc1 | inactive | 0.31 | IC50 [7]: 2 µM; EC50 [8]: 0.684 µM; Ratio IC50/EC50 [9]: 2.4; IC50 [10]: 3.5 µM; Ratio IC50/EC50 [14]: 2.4
40 | C[C@@H]1CC(=O)NN=C1c1ccc(N2CCOCC2)c(Cl)c1 | inactive | 0.0045 | –
